Data published in paper PMC8717358 (Journal of the American Chemical Society, 2021).
Numbering of substitutions follows the chain as printed.

Assays:
Med25 AcID ETV5 = molecular target: T1, Med25 AcID ETV5 (Homo sapiens, UniProt Q71SY5); test: Fluorescence polarization inhibition of Med25 AcID ETV5 interaction; settings: H1 binding surface
T1 sequence (Q71SY5 389-543 limits assumed): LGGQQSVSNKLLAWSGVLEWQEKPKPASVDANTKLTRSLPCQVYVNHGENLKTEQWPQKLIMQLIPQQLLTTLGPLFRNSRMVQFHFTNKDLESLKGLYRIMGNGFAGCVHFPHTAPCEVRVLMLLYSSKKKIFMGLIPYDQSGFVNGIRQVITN

IBiD ACTR = IBiD ACTR (Homo sapiens, UniProt Q92793); assay type: binding
[1] = molecular target: T2, Med25 AcID fl-VP16(465–490) (Homo sapiens, UniProt Q71SY5); assay type: binding
T2 sequence (Q71SY5 389-543 limits assumed): T1 sequence (Q71SY5 389-543 limits assumed)

full-length Med25 = molecular target: T3, full-length Med25 (Homo sapiens, UniProt Q71SY5); test: Cellular thermal shift assay in HeLa cell nuclear extracts; assay type: cell-based; settings: 25 μM NA
T3 sequence (Q71SY5 1-747): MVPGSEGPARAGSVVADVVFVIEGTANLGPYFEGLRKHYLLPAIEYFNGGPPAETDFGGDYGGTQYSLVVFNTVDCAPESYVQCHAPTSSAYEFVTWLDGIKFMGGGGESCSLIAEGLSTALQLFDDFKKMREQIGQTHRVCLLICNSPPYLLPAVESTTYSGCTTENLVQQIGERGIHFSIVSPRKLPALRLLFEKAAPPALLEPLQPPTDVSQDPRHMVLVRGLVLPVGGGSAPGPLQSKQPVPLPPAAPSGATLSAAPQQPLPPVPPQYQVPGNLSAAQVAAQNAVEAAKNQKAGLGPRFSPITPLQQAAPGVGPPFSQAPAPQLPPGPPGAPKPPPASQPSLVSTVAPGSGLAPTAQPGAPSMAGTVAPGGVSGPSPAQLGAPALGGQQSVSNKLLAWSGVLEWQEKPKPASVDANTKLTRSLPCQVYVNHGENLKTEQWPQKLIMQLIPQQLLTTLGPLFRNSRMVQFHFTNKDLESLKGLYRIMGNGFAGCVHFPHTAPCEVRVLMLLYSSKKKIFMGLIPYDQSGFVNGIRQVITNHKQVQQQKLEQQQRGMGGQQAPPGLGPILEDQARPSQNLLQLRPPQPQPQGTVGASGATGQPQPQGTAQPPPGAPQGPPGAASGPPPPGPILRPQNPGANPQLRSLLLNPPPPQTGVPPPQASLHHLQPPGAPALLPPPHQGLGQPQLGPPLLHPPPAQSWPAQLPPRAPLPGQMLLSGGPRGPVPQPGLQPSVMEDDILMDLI
Outline: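 HeLa cell nuclear extracts were dosed with 25 μM test compound or an equivalent amount of DMSO vehicle. Samples were then heated across a range of temperatures to assess thermal stabilization of Med25.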

MDA-MB-231 cells = test: Isobologram synergy with lapatinib, cell viability assay; assay type: cell-based; settings: fixed dose ratios, 2 days, MTT
Med25 ATF6α = molecular target: T4, Med25 ATF6α (Homo sapiens, UniProt Q71SY5); test: Fluorescence polarization inhibition of Med25 ATF6α interaction; settings: H2 binding surface
T4 sequence (Q71SY5 389-543 limits assumed): T1 sequence (Q71SY5 389-543 limits assumed)

Med25 ETV5 complex [2] = molecular target: T5, Med25 ETV5 complex (Homo sapiens, UniProt Q71SY5); test: Co-immunoprecipitation of ETV5 with Med25 in VARI068 cells; assay type: cell-based
T5 sequence (Q71SY5 1-747): T3 sequence (Q71SY5 1-747)
Outline: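 Cells were treated with test compound. ETV5 was co-immunoprecipitated with Med25 and detected by Western blot.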

MMP2 transcript = test: qPCR analysis of MMP2 transcript levels in VARI068 cells; assay type: cell-based; settings: normalized to RPL19
Outline: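 Test compound- or vehicle-treated cells were assayed by qPCR for MMP2 transcript, normalized to reference gene RPL19. Runs were technical triplicates in biological duplicate and averaged.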

Med25 ETV5 complex [3] = molecular target: T5, Med25 ETV5 complex; test: Co-immunoprecipitation of ETV5 with Med25 in HeLa cells; assay type: cell-based; settings: 25 μM NA
Med25 AcID [4] = molecular target: T6, Med25 AcID (Homo sapiens, UniProt Q71SY5, K519R); test: Mass spectrometry; assay type: binding; settings: Med25 K519R mutant
T6 sequence (Q71SY5 394-543 K519R): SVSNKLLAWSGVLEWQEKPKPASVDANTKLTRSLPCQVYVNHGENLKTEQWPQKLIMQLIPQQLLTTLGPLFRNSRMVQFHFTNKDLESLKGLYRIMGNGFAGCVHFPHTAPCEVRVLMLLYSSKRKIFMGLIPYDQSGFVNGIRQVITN

Med25 AcID [5] = molecular target: T7, Med25 AcID (Homo sapiens, UniProt Q71SY5, K520R); test: Mass spectrometry; assay type: binding; settings: Med25 K520R mutant
T7 sequence (Q71SY5 394-543 K520R): T6 sequence (Q71SY5 394-543 K519R) with R126K, K127R

Med25 AcID [6] = molecular target: T8, Med25 AcID (Homo sapiens, UniProt Q71SY5); test: Mass spectrometry; assay type: binding; settings: mass spectrometry
T8 sequence (Q71SY5 389-543 limits assumed): T1 sequence (Q71SY5 389-543 limits assumed)

SMILES: Cc1cc(O)c(C=O)c2c1C(=O)Oc1c(C)c(O)c3c(c1O2)C(O)OC3=O (centres unmarked) [NA, norstictic acid]
- inhibition of Med25 PPI with ETV5 (Med25 AcID ETV5): inhibits
- IC50 (IBiD ACTR): > 250 µM
- time at which significant inhibition was observed ([1]; time-course experiment): 5 min
- thermal stabilization of endogenous Med25 (full-length Med25): stabilizes endogenous Med25 protein
- synergy with lapatinib (MDA-MB-231 cells): strong synergy was observed
- inhibition of Med25 PPI with ATF6α (Med25 ATF6α): inhibits
- formation of Med25 ETV5 complex (Med25 ETV5 complex [2]): blocks the Med25 ETV5 complex
- MMP2 transcript levels relative to vehicle (MMP2 transcript): substantial downregulation of MMP2
- formation of Med25 ETV5 complex (Med25 ETV5 complex [3]): blocks the formation of the Med25 ETV5 complex
- reduction in mass abundance of the +1 covalent adduct (Med25 AcID [4]): 53%
- reduction in mass abundance of the NA covalent adduct (Med25 AcID [5]): 22%
- covalent adduct formation with Med25 AcID (Med25 AcID [6]): concentration-dependent covalent adduct(s)

SMILES: COc1cc(C(=O)O)c2c(c1C)OC(=O)c1c(C)cc(O)c(C=O)c1O2 [PA, psoromic acid]
- IC50 [1]: 3.9 ± 0.3 µM

SMILES: COc1cc(C)c2c(c1C=O)Oc1c(c(C)c(O)c3c1C(O)OC3=O)OC2=O (centres unmarked) [Stictic acid]
- IC50 [1]: > 250 µM

SMILES: COc1cc(C)c(C(=O)Oc2cc(C)c(C(=O)O)c(O)c2C)c(O)c1C=O [baeomycesic acid]
- covalent adduct formation with Med25 AcID (Med25 AcID [6]): covalent adducts with Med25 were observed

SMILES: O=Cc1ccccc1O [salicylaldehyde]
- impact on binding of activators to Med25 AcID [1]: does not impact binding of activators
- covalent adduct formation with Med25 AcID (Med25 AcID [6]): efficiently labels Med25 AcID
